Only some compounds are listed: those with a hit (about 4.3% of all), similar ones and a draw of the others.
APP 5'UTR act = APP 5'UTR luciferase reporter activation; SH-SY5Y APP 5'UTR luciferase reporter, luminescence; zero percent = DMSO vehicle wells; activation, % at 2 µM; 190,000 tested, 1% active; AID 1276;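 active = activation above a set limit, based on mean plus 3 SD of controls, cut at about 140% in these data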
sdo1 growth = compounds rescuing growth of sdo1-depleted yeast, bone marrow failure model; S. cerevisiae sdo1-depleted JHY4D growth rescue, OD600 30 h; active compounds read high; pdr5 snq2 efflux-pump mutant strain; AID 817; 140,000 tested, 0.21% active; z-score at 10 µM;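 active = z-score above 3 at both the 24 hr and the 30 hr optical density reads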;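 also: z-score against mean and SD of all compound wells on the same plate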
NF-kB neuron act = raises NF-kB expression in human neuronal cells; NF-kB reporter expression; active compounds read high; fold change at 12.5 µM; 190,000 tested, 1.6% active; AID 1239; in the data active = fold change above about 3.3
STAT1 act = activators of IFN-gamma induced STAT1 signaling. NIH 3T3 STAT1-luciferase reporter, luminescence; 100% = IFN-gamma alone, no compound. activation (% of control), % at 5.5 µM. 200,000 tested, 2.6% active;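 active = activation above the screen-wide mean activation plus 3 SD, cut at about 130% in these data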;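 also: raw ratio to IFN-gamma control signal so 100% means no change and 0% no light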
FLuc act counter = firefly luciferase counter-screen for stimulation assays | P08659 | ATPlite luciferase biochemical, luminescence, 10 min; 0 = ATP-free wells, 1 = DMSO control | activation factor at 10 µM | 200,000 tested, under 10 active | AID 1027;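 active = luciferase activation factor, scaled between plate controls, of at least 2 with compound at 10 µM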
Target sequence (P08659 whole entry, looked up): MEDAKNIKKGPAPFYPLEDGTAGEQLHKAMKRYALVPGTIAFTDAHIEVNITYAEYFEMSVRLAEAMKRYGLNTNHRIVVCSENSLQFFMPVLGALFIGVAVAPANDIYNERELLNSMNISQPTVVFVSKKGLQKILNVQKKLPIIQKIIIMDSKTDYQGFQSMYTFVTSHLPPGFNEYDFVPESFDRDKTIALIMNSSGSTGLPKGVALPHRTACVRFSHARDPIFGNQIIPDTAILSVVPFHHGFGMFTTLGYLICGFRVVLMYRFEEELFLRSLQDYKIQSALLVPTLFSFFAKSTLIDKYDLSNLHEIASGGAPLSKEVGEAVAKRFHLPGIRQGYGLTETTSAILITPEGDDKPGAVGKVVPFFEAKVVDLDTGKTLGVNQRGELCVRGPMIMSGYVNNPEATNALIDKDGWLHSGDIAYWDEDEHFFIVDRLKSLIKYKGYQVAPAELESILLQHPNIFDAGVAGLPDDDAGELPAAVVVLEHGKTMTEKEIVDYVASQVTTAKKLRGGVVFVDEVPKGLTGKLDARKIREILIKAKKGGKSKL
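System: cell-free luciferase reagent; medium: PBS as buffer for the ATP substrate; doses: test compounds dosed from 2 mM stocks in 100% DMSO; incubation: 10 min, room temperature; measured by: luminescence from luciferase reaction; read-out: luciferase activation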
FLuc inh counter = inhibits firefly luciferase, flagging false hits in luciferase inhibition screens. inhibition, % at 10 µM. ATPLite firefly luciferase biochemical luminescence, 10 min. 200,000 tested, 1.5% active. AID 1006. P08659;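 active = inhibition above about 50% when tested at 10 µM, limit read from the data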
STAT1 act conf = confirmation of STAT1 signaling activators | activation (% of control), % at 5.7 µM | NIH 3T3 STAT1-luciferase reporter, IFN-gamma potentiation, luminescence; 100% = IFN-gamma EC80 alone, no compound | shares compounds with STAT1 act | 1,200 tested, 97% active;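 active = activation above a set limit carried over from the earlier primary STAT1 screen, cut at about 140% in these data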;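 also: simple ratio to median IFN-gamma plus DMSO wells so 0% means no light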
NFkB act = activates NF-kappaB, counter-screen to STAT1 activators; shares compounds with STAT1 act; AID 1306; HEK293T NF-kB luciferase reporter, TNF-alpha stimulated, luminescence; 100% = TNF-alpha with vehicle only; 1,200 tested, 43% active; activation (% of control), % at 5.7 µM;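 active = activation above the mean of solvent-only control wells plus 3 SD, set per campaign, cut at about 130% in these data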;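 also: TNF-alpha given at a submaximal dose yielding about 80% of full reporter signal; values are well signal over median control so 100% means no change and 0% no light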
STAT3 act STAT1c = counter-screen for STAT1 activators: human STAT3 activation. shares compounds with STAT1 act. U3A cells STAT3-luciferase reporter, IL-6, luminescence; cells lack STAT1; 100 = IL-6 alone, no compound effect. activation (% of control), % at 5.7 µM. 1,200 tested, 46% active;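 active = activation above the solvent-only control well mean plus 3 SD, set per plate batch, cut at about 110% in these data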;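 also: 0% = no luminescence and 100% = median IL-6 plus DMSO wells; higher means more STAT3 reporter activation so hits are non-selective activators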
* hit, by the source's call; . = no result given.

SMILES | APP 5'UTR act | sdo1 growth | NF-kB neuron act | STAT1 act | FLuc act counter | FLuc inh counter | STAT1 act conf | NFkB act | STAT3 act STAT1c
O=C(OCc1csc(-c2ccccc2)n1)c1cccs1 | 16.9 | -0.84 | 3.02 | 152.4* | 0.6 | 44.3 | 181.0* | 119.8 | 108.3
CC(C)c1ccc(N=C2NN=C(c3cccs3)CS2)cc1 | 169.2* | . | 1.07 | 153.2* | 0.5 | 50.1* | 194.7* | 126.4 | 111.1*
CC(=O)Nc1cccc(-c2csc(Nc3ncccn3)n2)c1 | 135.1* | . | 1.72 | 252.3* | 0.6 | 40.4 | 304.0* | 130.3 | 112.9*
O=C(CC1CCCCC1)Nc1nc2ccccc2s1 | 133.2 | . | 3.05 | 155.0* | 0.9 | 6.8 | 184.1* | 133.9* | 119.7*
c1ccc(-n2nnc(-c3cccnc3)n2)cc1 | 17.8 | . | 2.38 | 151.6* | 0.8 | 24.8 | 164.6* | 125.8 | 102.7
Cn1cc(Cl)c(C(=O)Nc2nc3ccc(Cl)cc3s2)n1 | 73.4 | -1.05 | 3.18 | 151.3* | 0.6 | 41.8 | 171.4* | 137.6* | 99.7
O=C(c1ccc(F)cc1)C1CCN(C(=O)NC2CCCCC2)CC1 | -9.1 | 0.43 | 0.99 | 95.7 | 1 | 0.9 | . | . | .
Cc1ccc2c(c1)N=C(c1ccc(F)cc1)CO2 | 85.7 | -0.58 | 2.8 | 163.8* | 0.6 | 36.3 | 195.2* | 143.8* | 111.1*
COc1nc(-c2ccccc2)ccc1-c1noc(-c2cccs2)n1 | 32.6 | . | . | 106.5 | . | . | . | . | .
Cc1ccc(C(=O)COC(=O)c2ccc(O)cc2)cc1 | 148.7* | . | 6.22* | 152.7* | 0.7 | 32.8 | 169.6* | 120.8 | 121.9*
CC(=O)Nc1ccc2c(c1)C(=O)c1ccccc1C2=O | 185.8* | -1.11 | 3.86* | 156.1* | 0.5 | 46.3 | 202.8* | 139.2* | 106.2
CCCCC(=O)c1ccc(O)cc1O | -11.4 | -0.35 | 1.51 | 98.9 | . | . | . | . | .
Cc1cc[n+]2cc(-c3cccc([N+](=O)[O-])c3)c(-c3cccc([N+](=O)[O-])c3)cc2c1 | -7.5 | 0.93 | 1.16 | 95.5 | 1 | -3.0 | . | . | .
O=C(CCc1nnc(CCCCc2ccccc2)o1)N1CCC(N2CCCC2)CC1 | 19.8 | . | 1.11 | 99.1 | 1 | -2.6 | . | . | .
Cc1cccnc1Nc1nc(-c2ccc(O)cc2)cs1 | 84.0 | -2.59 | 7.36* | 151.1* | 0.8 | 16.7 | 204.7* | 141.4* | 110.8*
Cc1noc(NS(=O)(=O)c2ccc(N/C=C/C(=O)c3ccc4c(c3)OCO4)cc2)c1C | -4.9 | 1.64 | 1.28 | 115.9 | 0.7 | 31.1 | . | . | .
Cc1ccc(S(=O)(=O)Nc2nc3ccccc3s2)cc1 | 8.5 | 0.07 | 0.91 | 95.7 | 1.1 | -6.2 | . | . | .
COc1ccc2[nH]c3c(c2c1)CCn1c-3nc2ccccc2c1=O | 183.8* | -0.62 | 5.45* | 153.0* | 0.6 | 42.0 | 297.6* | 116.4 | 93.3
O=C(NCCC1=CCCCC1)c1ccc(F)cc1 | 210.5* | -0.66 | 1.09 | 166.3* | 0.6 | 39.6 | 199.6* | 106.8 | 102.3
CN(C)CCCN(C(=O)c1cccs1)c1nc(-c2ccccc2)cs1 | 23.3 | 0.99 | 1.73 | 90.7 | 1.1 | -5.8 | . | . | .
N/C(Cc1ccccc1)=N\OC(=O)c1cccc2ccccc12 | 3.6 | -1.68 | 0.75 | 103.1 | 1 | -3.0 | . | . | .
NS(=O)(=O)c1ccc(NC(=O)COC(=O)COc2ccc3ccccc3c2)cc1 | -31.0 | . | 1.02 | 90.6 | 1 | -2.5 | . | . | .
COc1ccc(-c2cc(=NC(CC(C)C)C(=O)O)c3cc(C)ccc3o2)cc1 (configuration not stated) | 126.1 | 1.05 | 4.33* | 155.7* | 0.9 | 10.8 | 143.8* | 135.7* | 107.9
O=C1CCCc2nc3c(cc21)C(O)Oc1c-3ccc2ccccc12 (configuration not stated) | 157.4* | . | 2.24 | 185.7* | 1 | -2.3 | 216.2* | 143.5* | 106.2
Nc1ccc2nn(-c3ccccc3)nc2c1 | 92.6 | . | 3.04 | 154.7* | 0.4 | 60.4* | 203.2* | 131.8 | 109.8
SMILES | APP 5'UTR act | sdo1 growth | NF-kB neuron act | STAT1 act | FLuc act counter | FLuc inh counter | STAT1 act conf | NFkB act | STAT3 act STAT1c
CCN(CC)c1ccc2cc(C(=O)Nc3ccccn3)c(=O)oc2c1 | 97.0 | -0.97 | 3.58* | 154.2* | 0.6 | 44.6 | 236.2* | 93.3 | 92.5
O=C(N/N=C/c1cn(-c2ccccc2)nc1-c1cc2ccccc2o1)c1c[nH]c2ccccc12 | 186.8* | . | . | 186.6* | 0.7 | 34.5 | 198.7* | 134.6* | 105.0
COc1ccccc1CN1CCNC(=O)C1CC(=O)N(C)Cc1ccon1 (configuration not stated) | -7.9 | . | 1.13 | 97.4 | 1.1 | -6.9 | . | . | .
O=C(Cn1cnc2ccccc2c1=O)c1ccc2ccccc2c1 | 1.0 | -2.03 | 2.51 | 120.1 | 1 | -2.7 | . | . | .
COc1cccc(-c2noc(-c3cccnc3)n2)c1 | 106.7 | 0.38 | 5.52* | 158.7* | 0.6 | 43.9 | 188.1* | 125.2 | 121.3*
COc1ccc(Nc2nc(-c3cccs3)cs2)cc1 | 105.1 | -1.52 | 2.29 | 182.1* | 0.6 | 42.4 | 213.9* | 151.1* | 121.9*
Cc1ccc(NC(=O)c2ccn(C)n2)c(Br)c1 | 142.0* | 0.45 | 6.95* | 154.7* | 0.5 | 47.0 | 197.7* | 116.0 | 96.7
N#C/C(=C/c1ccc(N2CCCCC2)o1)C(=O)Nc1ccc(Cl)cc1 | 35.5 | -0.43 | 1.53 | 154.9* | 0.7 | 31.1 | 182.5* | 130.5 | 89.8
Cc1[nH]c2ccccc2c1/C=N\NC(=O)CNc1ccc2c(c1)OCO2 | 3.2 | -0.1 | 1.08 | 91.3 | 0.9 | 6.0 | . | . | .
CC1=C(C(=O)NCc2ccccc2)C(c2cccs2)NC(=S)N1 (configuration not stated) | -6.2 | . | 1.05 | 93.0 | 1.1 | -8.7 | . | . | .
CC1=CC(c2ccccc2)=Nc2ccc(C)cc2N1 | 181.9* | 1.27 | 5.39* | 164.7* | 0.6 | 44.6 | 202.2* | 130.1 | 130.8*
COc1ccc2nc(Nc3ccccc3)sc2c1 | 111.0 | . | 8.13* | 150.8* | 0.2 | 77.2* | 199.6* | 138.1* | 99.4
CCc1ccc(C(=O)CN2CCSC2=N)cc1 | 85.5 | -0.07 | 7.86* | 159.3* | 0.4 | 63.2* | 209.4* | 135.8* | 95.4
Cc1[nH]c2ccccc2c1C(=O)COc1ccccc1F | 43.8 | . | 1.64 | 118.8 | 0.9 | 6.3 | . | . | .
